Experimental data published in ChEMBL document CHEMBL5055631, “Antitumor properties of novel sesquiterpene lactone analogs as NFκB inhibitors that bind to the IKKβ ubiquitin-like domain (ULD)” (Eur J Med Chem, 2021).

How the values were obtained:
Format in all cases: functional
BT-549 = assay: Anticancer activity against human BT-549 cells assessed as cell growth inhibition incubated for 48 hrs by SRB method
Summary of the method: (§1)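 NCI-60 panel (DTP). Cells in RPMI 1640 with 5% FBS, 2 mM L-glutamine, seeded at 5,000–40,000 per well by doubling time and preincubated 24 h at 37 °C, 5% CO2. Time-zero plates TCA-fixed. DMSO stocks diluted in medium with gentamicin, tested at 100 μM, 10 μM, 1 μM, 0.1 μM and 10 nM for 48 h. Cells fixed with cold TCA, stained with SRB, absorbance read at 515 nm.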

TK-10 = assay: Anticancer activity against human TK-10 cells assessed as cell growth inhibition incubated for 48 hrs by SRB method
Summary of the method: (§2)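 NCI-60 panel, SRB assay. Cells grown in RPMI 1640 with 5% FBS and 2 mM L-glutamine, seeded at 5,000–40,000 cells/well depending on doubling time, and preincubated 24 h at 37 °C with 5% CO2. Time-zero plates were TCA-fixed. Compounds came from DMSO stocks and were tested at 100 μM, 10 μM, 1 μM, 0.1 μM and 10 nM for 48 h. Cells were fixed with cold TCA and stained with 0.4% SRB, and the dye was solubilized in 10 mM Tris base with A515 read.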

NCI-H23 = assay: Anticancer activity against human NCI-H23 cells assessed as cell growth inhibition incubated for 48 hrs by SRB method; summary of the method: as §1
OVCAR-8 = assay: Anticancer activity against human OVCAR-8 cells assessed as cell growth inhibition incubated for 48 hrs by SRB method; summary of the method: as §1
K562 = assay: Anticancer activity against human K562 cells assessed as cell growth inhibition incubated for 48 hrs by SRB method
MDA-MB-435 = assay: Anticancer activity against human MDA-MB-435 cells assessed as cell growth inhibition incubated for 48 hrs by SRB method; summary of the method: as §1
HOP-62 = assay: Anticancer activity against human HOP-62 cells assessed as cell growth inhibition incubated for 48 hrs by SRB method; summary of the method: as §1
A549 = assay: Anticancer activity against human A549 cells assessed as cell growth inhibition incubated for 48 hrs by SRB method; summary of the method: as §1
SF-539 = assay: Anticancer activity against human SF-539 cells assessed as cell growth inhibition incubated for 48 hrs by SRB method
UACC-257 = assay: Anticancer activity against human UACC-257 assessed as cell growth inhibition incubated for 48 hrs by SRB method; summary of the method: as §2
SW-620 = assay: Anticancer activity against human SW-620 cells assessed as cell growth inhibition incubated for 48 hrs by SRB method
DU-145 = assay: Anticancer activity against human DU-145 cells assessed as cell growth inhibition incubated for 48 hrs by SRB method; summary of the method: as §1
COLO 205 = assay: Anticancer activity against human COLO 205 cells assessed as cell growth inhibition incubated for 48 hrs by SRB method
RXF 393 = assay: Anticancer activity against human RXF 393 cells assessed as cell growth inhibition incubated for 48 hrs by SRB method; summary of the method: as §1
NCI-H522 = assay: Anticancer activity against human NCI-H522 cells assessed as cell growth inhibition incubated for 48 hrs by SRB method
HOP-92 = assay: Anticancer activity against human HOP-92 cells assessed as cell growth inhibition incubated for 48 hrs by SRB method
HT-29 = assay: Anticancer activity against human HT29 cells assessed as cell growth inhibition incubated for 48 hrs by SRB method; summary of the method: as §1
HCT-15 = assay: Anticancer activity against human HCT-15 cells assessed as cell growth inhibition incubated for 48 hrs by SRB method; summary of the method: as §1
OVCAR-4 = assay: Anticancer activity against human OVCAR-4 cells assessed as cell growth inhibition incubated for 48 hrs by SRB method
SF-295 = assay: Anticancer activity against human SF-295 cells assessed as cell growth inhibition incubated for 48 hrs by SRB method; summary of the method: as §1
HCC 2998 = assay: Anticancer activity against human HCC 2998 cells assessed as cell growth inhibition incubated for 48 hrs by SRB method; summary of the method: as §1
A498 = assay: Anticancer activity against human A498 cells assessed as cell growth inhibition incubated for 48 hrs by SRB method; summary of the method: as §1
LOX IMVI = assay: Anticancer activity against human LOX IMVI cells assessed as cell growth inhibition incubated for 48 hrs by SRB method
CAKI-1 = assay: Anticancer activity against human CAKI-1 cells assessed as cell growth inhibition incubated for 48 hrs by SRB method; summary of the method: as §1
U-251 = assay: Anticancer activity against human U-251 cells assessed as cell growth inhibition incubated for 48 hrs by SRB method; summary of the method: as §2
PC-3 = assay: Anticancer activity against human PC-3 cells assessed as cell growth inhibition incubated for 48 hrs by SRB method; summary of the method: as §1
RPMI-8226 = assay: Anticancer activity against human RPMI-8226 cells assessed as cell growth inhibition incubated for 48 hrs by SRB method
SK-MEL-28 = assay: Anticancer activity against human SK-MEL-28 cells assessed as cell growth inhibition incubated for 48 hrs by SRB method; summary of the method: as §1
T47D = assay: Anticancer activity against human T47D cells assessed as cell growth inhibition incubated for 48 hrs by SRB method; summary of the method: as §1
CCRF-CEM = assay: Anticancer activity against human CCRF-CEM cells assessed as cell growth inhibition incubated for 48 hrs by sulforhodamine B assay
UO-31 = assay: Anticancer activity against human UO-31 cells assessed as cell growth inhibition incubated for 48 hrs by SRB method
Summary of the method: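 NCI-60 panel, SRB assay. Time-zero plates were TCA-fixed. Compounds came from DMSO stocks and were tested at 100 μM, 10 μM, 1 μM, 0.1 μM and 10 nM for 48 h. Cells were fixed with cold TCA and stained with 0.4% SRB, and the dye was solubilized in 10 mM Tris base with A515 read.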

SF-268 = assay: Anticancer activity against human SF-268 cells assessed as cell growth inhibition incubated for 48 hrs by SRB method; summary of the method: as §1
NCI-H226 = assay: Anticancer activity against human NCI-H226 cells assessed as cell growth inhibition incubated for 48 hrs by SRB method; summary of the method: as §1
MDA-MB-468 = assay: Anticancer activity against human MDA-MB-468 cells assessed as cell growth inhibition incubated for 48 hrs by SRB method; summary of the method: as §1
M14 = assay: Anticancer activity against human M14 cells assessed as cell growth inhibition incubated for 48 hrs by SRB method; summary of the method: as §1
MOLT-4 = assay: Anticancer activity against human MOLT-4 assessed as cell growth inhibition incubated for 48 hrs by SRB method
ACHN = assay: Anticancer activity against human ACHN cells assessed as cell growth inhibition incubated for 48 hrs by SRB method; summary of the method: as §1
[1] = Anticancer activity against human HS 578T cells assessed as cell growth inhibition incubated for 48 hrs by SRB method
IGROV-1 = assay: Anticancer activity against human IGROV-1 cells assessed as cell growth inhibition incubated for 48 hrs by SRB method; summary of the method: as §1
EKVX = assay: Anticancer activity against human EKVX cells assessed as cell growth inhibition incubated for 48 hrs by SRB method; summary of the method: as §1
NCI/ADR-RES = assay: Anticancer activity against human NCI/ADR-RES cells assessed as cell growth inhibition incubated for 48 hrs by SRB method; summary of the method: as §1

With `C=C1C(=O)O[C@H]2[C@H]1CC/C(COC(=O)NCc1ccc(OC)cc1)=C\CC[C@@]1(C)O[C@@H]21` the GI50 (BT-549) was 0.62 µM, the GI50 (TK-10) was 0.31 µM and the GI50 (NCI-H23) was 0.55 µM. The GI50 (OVCAR-8) was 0.49 µM, the GI50 (K562) was 0.37 µM and the GI50 (MDA-MB-435) was 0.42 µM. It also gave a GI50 (HOP-62) of 4.81 µM, a GI50 (A549) of 2.43 µM and a GI50 (SF-539) of 0.32 µM. It also gave a GI50 (UACC-257) of 1.52 µM, a GI50 (SW-620) of 0.22 µM and a GI50 (DU-145) of 0.16 µM. For the same molecule, the GI50 (COLO 205) was 0.24 µM, the GI50 (RXF 393) was 0.27 µM and the GI50 (NCI-H522) was 0.17 µM. For the same molecule, the GI50 (HOP-92) was 0.24 µM, the GI50 (HT-29) was 0.26 µM and the GI50 (HCT-15) was 0.24 µM. For the same molecule, the GI50 (OVCAR-4) was 0.29 µM, the GI50 (SF-295) was 10.8 µM and the GI50 (HCC 2998) was 0.51 µM. The GI50 (A498) was 1.79 µM, the GI50 (LOX IMVI) was 0.27 µM and the GI50 (CAKI-1) was 0.72 µM. It also gave a GI50 (U-251) of 0.96 µM, a GI50 (PC-3) of 0.35 µM and a GI50 (RPMI-8226) of 0.26 µM. For the same molecule, the GI50 (SK-MEL-28) was 1.18 µM, the GI50 (T47D) was 0.79 µM and the GI50 (CCRF-CEM) was 0.26 µM. For the same molecule, the GI50 (UO-31) was 0.19 µM, the GI50 (SF-268) was 0.75 µM and the GI50 (NCI-H226) was 0.48 µM. The GI50 (MDA-MB-468) was 0.24 µM, the GI50 (M14) was 0.19 µM and the GI50 (MOLT-4) was 0.28 µM. The GI50 (ACHN) was 0.18 µM, the GI50 [1] was 0.27 µM and the GI50 (IGROV-1) was 0.32 µM. It also gave a GI50 (EKVX) of 1.29 µM and a GI50 (NCI/ADR-RES) of 1.46 µM.
In the case of `C=C1C(=O)O[C@H]2[C@H]1CC/C(COC(=O)NCCc1ccc(OC)cc1)=C\CC[C@@]1(C)O[C@@H]21`, the GI50 (BT-549) is reported as 2.02 µM, the GI50 (TK-10) is reported as 2.52 µM and the GI50 (NCI-H23) is reported as 4.34 µM. The GI50 (OVCAR-8) was 3.41 µM, the GI50 (K562) was 3.08 µM and the GI50 (MDA-MB-435) was 3.53 µM. The GI50 (HOP-62) was 12.2 µM, the GI50 (A549) was 13.2 µM and the GI50 (SF-539) was 1.79 µM. The GI50 (UACC-257) was 1.47 µM, the GI50 (SW-620) was 2.51 µM and the GI50 (DU-145) was 1.76 µM. The GI50 (COLO 205) was 1.94 µM, the GI50 (RXF 393) was 1.72 µM and the GI50 (NCI-H522) was 1.82 µM. It also gave a GI50 (HOP-92) of 1.99 µM, a GI50 (HT-29) of 2.15 µM and a GI50 (HCT-15) of 1.74 µM. It also gave a GI50 (OVCAR-4) of 2.61 µM, a GI50 (SF-295) of 13.5 µM and a GI50 (HCC 2998) of 2.48 µM. For the same molecule, the GI50 (A498) was 10 µM, the GI50 (LOX IMVI) was 1.38 µM and the GI50 (CAKI-1) was 4.52 µM. It also gave a GI50 (U-251) of 11.1 µM, a GI50 (PC-3) of 2.73 µM and a GI50 (RPMI-8226) of 2.85 µM. The GI50 (SK-MEL-28) was 8.97 µM, the GI50 (T47D) was 13.8 µM and the GI50 (CCRF-CEM) was 1.98 µM. The GI50 (UO-31) was 1.55 µM, the GI50 (SF-268) was 10.6 µM and the GI50 (NCI-H226) was 4.11 µM. The GI50 (MDA-MB-468) was 1.55 µM, the GI50 (M14) was 1.98 µM and the GI50 (MOLT-4) was 2.61 µM. It also gave a GI50 (ACHN) of 1.76 µM, a GI50 [1] of 1.89 µM and a GI50 (IGROV-1) of 2.49 µM. The GI50 (EKVX) was 7.45 µM and the GI50 (NCI/ADR-RES) was 2.65 µM.
